Laboratory results taken from ChEMBL document CHEMBL4028898, “Structure-Activity Relationships of 6- and 8-Gingerol Analogs as Anti-Biofilm Agents” (J Med Chem, 2017).
Calls of active or inactive are those of the source. No cut-off for these calls is given here.

What was measured:
[1] = tested on: Pseudomonas aeruginosa; assay: Antagonist activity at Pseudomonas aeruginosa LasR expressed in Escherichia coli DH5alpha assessed as inhibition of protein interaction with OdDHL at 1 to 10 uM after 1.5 hrs by beta-galactosidase reporter gene assay
How it was run: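 E. coli DH5α reporter carrying pJN105L (LasR) and pSC11 (lasI::lacZ); overnight culture with 10 µg/mL gentamicin and 50 µg/mL ampicillin diluted 1:100 in LB, used at OD595 0.3. Incubated with compound, OdDHL and 0.4% arabinose at 37 °C for 1.5 hr. β-galactosidase read by luminescence; RLU ratio = luminescence/OD595 ×100.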

[2] = tested on: Pseudomonas aeruginosa; assay: Agonist activity at Pseudomonas aeruginosa LasR expressed in Escherichia coli DH5alpha at 10 uM after 1.5 hrs by beta-galactosidase reporter gene assay
[3] = tested on: Pseudomonas aeruginosa; assay: Inhibition of static biofilm formation of Pseudomonas aeruginosa PA14 at 10 uM after 24 hrs by crystal violet staining-based assay; assay type: functional
How it was run: (§1)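 PA14 overnight culture (OD595 1.0) diluted 1:20 in AB medium, pH 7.5, with compound (0–100 µM), in borosilicate bottles, static at 37 °C for 24 hr.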

[4] = tested on: Pseudomonas aeruginosa; assay: Growth inhibition of Pseudomonas aeruginosa PA14 at 100 uM after 24 hrs
How it was run: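 P. aeruginosa PA14 overnight culture (OD595 1.0), 5% dilution with compound (0–100 µM), grown in 96-well plates at 37 °C for 24 h; growth read as OD595.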

[5] = tested on: Pseudomonas aeruginosa; assay: Reversible binding affinity to Pseudomonas aeruginosa LasR expressed in Escherichia coli DH5alpha at 1 uM after 1.5 hrs in presence of OdDHL by beta-galactosidase reporter gene assay
How it was run: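 LasR reporter in E. coli DH5α (pJN105L + pSC11) with 0.4% arabinose, 37 °C, 1.5 hr. Compound at 1 µM tested against OdDHL at 0, 0.1, 1, 10 and 100 µM, compared with no-compound control. β-galactosidase luminescence divided by OD595.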

[6] = tested on: Pseudomonas aeruginosa; assay: Inhibition of dynamic biofilm formation of Pseudomonas aeruginosa PA14 assessed as biofilm volume up to 10 uM after 48 hrs by Ruby/ConA staining-based assay (reference value: 23.1 +/- 1.8 um'3/um'2); assay type: functional
How it was run: (§2)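 Glass slides seeded 24 h at 37 °C, static, with PA14 (OD595 1.0) in AB medium, then placed in a drip-flow reactor fed with AB medium plus compound (0–10 µM) at 0.3 mL/min, 37 °C, 48 hr. PBS-washed biofilm stained 15 min with FITC-ConA (carbohydrate) and SYPRO Ruby (protein); CLSM at 20×; volume (µm³/µm²) and average thickness quantified by Comstat2.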

[7] = tested on: Pseudomonas aeruginosa; assay: Inhibition of dynamic biofilm formation of Pseudomonas aeruginosa PA14 assessed as biofilm thickness up to 10 uM after 48 hrs by Ruby/ConA staining-based assay (reference value: 34.5 +/- 1.3 um); assay type: functional; how it was run: as §2
[8] = tested on: Pseudomonas aeruginosa; assay: Inhibition of dynamic biofilm formation of Pseudomonas aeruginosa PA14 assessed as volume of carbohydrates in biofilm up to 10 uM after 48 hrs by Ruby/ConA staining-based assay relative to control; assay type: functional; design: scale not given: the % may be the effect or the level left; how it was run: as §2
[9] = tested on: Pseudomonas aeruginosa; assay: Inhibition of dynamic biofilm formation of Pseudomonas aeruginosa PA14 assessed as volume of proteins in biofilm up to 10 uM after 48 hrs by Ruby/ConA staining-based assay relative to control; assay type: functional; design: scale not given: the % may be the effect or the level left; how it was run: as §2
[10] = tested on: Pseudomonas aeruginosa; assay: Inhibition of dynamic biofilm formation of Pseudomonas aeruginosa PA14 at 10 uM after 48 hrs by Ruby/ConA staining-based confocal laser scanning microscopic method; assay type: functional; how it was run: as §2
[11] = tested on: Pseudomonas aeruginosa; assay: Inhibition of static biofilm formation of Pseudomonas aeruginosa PA14 at 100 uM after 24 hrs by crystal violet staining-based assay; assay type: functional; how it was run: as §1
[12] = tested on: Pseudomonas aeruginosa; assay: Inhibition of static biofilm formation of Pseudomonas aeruginosa PA14 assessed as level of biofilm formation at 10 uM after 24 hrs by crystal violet staining-based assay relative to control; assay type: functional; design: scale not given: the % may be the effect or the level left; how it was run: as §1

| inhibition [1] | Structure (SMILES) | inhibition [3] | other results |
| --- | --- | --- | --- |
| Active | CCCCCC(O)CC(=O)CCc1cccc(OC)c1 (stereo not drawn) | – | – |
| Active | CCCCCCCC(O)CC(=O)CCc1ccc(OC)c(OC)c1 (stereo not drawn) | – | – |
| Active | CCCCCC(O)CC(=O)CCc1ccccc1 (stereo not drawn) | – | – |
| Active | CCCCC(O)CC(=O)CCc1ccc(O)c(OC)c1 (stereo not drawn) | – | Activity [2]: inactive |
| Active | CCCCCCCC(O)CC(=O)CCc1cccc(OC)c1 (stereo not drawn) | – | – |
| Active | CCCCCC(O)CC(=O)CCc1ccc(O)cc1 (stereo not drawn) | Active | – |
| Active | CCCCCCCC(O)CC(=O)CCc1ccc(O)c(OC)c1 (stereo not drawn) | – | Activity [2]: inactive |
| Active | CCCCCCCCC(O)CC(=O)CCc1ccc(O)c(OC)c1 (stereo not drawn) | – | inhibition [11]: Active; growth inhibition (GI) [4]: Toxic; Activity [2]: inactive |
| Active | CCCCCCC(O)CC(=O)CCc1ccc(O)c(OC)c1 (stereo not drawn) | – | Activity [2]: inactive |
| Active | CCCCCC(O)CC(=O)CCc1ccc(F)cc1 (stereo not drawn) | Active | – |
| Active | CCCCCCCC(O)CC(=O)CCc1ccc(F)c(OC)c1 (stereo not drawn) | Active | – |
| Active | CCCCC[C@H](O)CC(=O)CCc1ccc(O)c(OC)c1 | Active | – |
| Active | CCCCCCC[C@@H](O)CC(=O)CCc1ccc(O)c(OC)c1 | – | growth inhibition (GI) [4]: Non-Toxic; Activity [12]: 72%; Activity [6]: 9.7 um3/um2; Activity [7]: 13.9 um; inhibition [10]: Active |
| Active | CCCCCC(O)CC(=O)CCc1ccc(O)c(OC)c1 (stereo not drawn) | – | Activity [2]: inactive |
| Active | CCCCCC(O)CC(=O)CCc1ccc(F)c(OC)c1 (stereo not drawn) | Active | – |
| Active | CCCCCCC[C@H](O)CC(=O)CCc1ccc(O)c(OC)c1 | – | Activity [12]: 100%; Activity [6]: 17 um3/um2; Activity [7]: 17 um; inhibition [10]: Active |

Continued, molecule first:

| Structure (SMILES) | inhibition [1] | inhibition [3] | other results |
| --- | --- | --- | --- |
| CCCCCC(O)CC(=O)/C=C/c1ccc(O)c(OC)c1 (stereo not drawn) | Active | – | – |
| CCCC(O)CC(=O)CCc1ccc(O)c(OC)c1 (stereo not drawn) | Active | – | Activity [2]: inactive |
| CCCCCCCC(O)CC(=O)CCc1ccc(O)c(OCC)c1 (stereo not drawn) | Active | – | – |
| CCCCCCCC(O)CC(=O)CCc1ccc(F)cc1 (stereo not drawn) | Active | Active | – |
| CCCCCCC[C@@H](O)CC(=O)/C=C/c1ccc(O)c(OC)c1 | Active | Active | growth inhibition (GI) [4]: Non-Toxic; Activity [5]: Active; Activity [6]: 7.4 um3/um2; Activity [7]: 10.3 um; Activity [8]: 47 - 74%; Activity [9]: 23 - 56%; inhibition [10]: Active |
| CCCCCCCCCC(=O)CCc1ccc(O)c(OC)c1 | Active | Active | – |
| CCCCCCCCCC(=O)/C=C/c1ccc(O)c(OC)c1 | Active | Active | – |
| CCCCCCCC(O)CC(=O)CCc1ccc(O)cc1 (stereo not drawn) | Active | Active | – |
| CCCCCCCC(O)CC(=O)CCc1ccccc1 (stereo not drawn) | Active | – | – |
| CCCCCCCC(O)CC(=O)/C=C/c1ccc(O)c(OC)c1 (stereo not drawn) | Active | – | – |
| CCCCCCCC(=O)/C=C/c1ccc(O)c(OC)c1 | Active | Active | – |
| CCCCCCCCCC(O)CC(=O)CCc1ccc(O)c(OC)c1 (stereo not drawn) | Active | – | inhibition [11]: Active; growth inhibition (GI) [4]: Toxic; Activity [2]: inactive |
| CCCCCCCC(=O)CCc1ccc(O)c(OC)c1 | Active | Active | – |
